ChEMBL document CHEMBL4715690 (Bioorg Med Chem, 2016)
Active and inactive are the calls of the source. The calls are words filed in the database; no cut-off is given here.

Experiments:
MCF7 = assay: Antiproliferative activity against human MCF7 cells expressing c-MET assessed as reduction in cell viability incubated for 72 hrs by MTT assay; type: functional, cell-based; details: MCF7, 72 h
Outline: (§1)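 Cells plated at 1×10⁴/well (6 wells/group) in RPMI-1640 with 10% FBS and left to adhere overnight. They were then switched to serum-free RPMI-1640 with 40 ng/mL HGF as mitogen plus at least four compound concentrations, or DMSO vehicle (final ≤0.1%), for 72 h, refed every other day. MTT (1 mg/mL) was added for 4 h, formazan dissolved in DMSO, and A570 read. Cell number came from a standard curve, survival was expressed versus DMSO, and IC50 was fitted by nonlinear regression.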

[1] = Antiproliferative activity against human MCF7-DOX cells expressing c-MET assessed as reduction in cell viability incubated for 72 hrs by MTT assay; type: functional, cell-based
Outline: (§2)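 MTT proliferation. Cells in exponential growth were seeded at 1×10⁴/well (6 wells/group) in RPMI-1640 with 10% FBS and left to adhere overnight. They were then switched to serum-free RPMI-1640 with 40 ng/mL HGF as mitogen plus test doses (at least four concentrations) or DMSO vehicle (≤0.1% final), refreshed every other day. After 72 h, 1 mg/mL MTT was added for 4 h, DMSO solubilized, A570 read. Cell number came from a standard curve, and IC50 was fitted by nonlinear regression of log concentration versus % survival.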

BT-474 = assay: Antiproliferative activity against human BT-474 cells expressing c-MET assessed as reduction in cell viability incubated for 72 hrs by MTT assay; type: functional, cell-based; details: BT-474, 72 h; outline: as §1
SK-BR-3 = assay: Antiproliferative activity against human SK-BR-3 cells expressing c-MET assessed as reduction in cell viability incubated for 72 hrs by MTT assay; type: functional, cell-based; details: SK-BR-3, 72 h; outline: as §1
MDA-MB-231 [2] = assay: Antiproliferative activity against human MDA-MB-231 cells expressing c-MET assessed as reduction in cell viability incubated for 72 hrs by MTT assay; type: functional, cell-based; details: MDA-MB-231, 72 h; outline: as §2
MDA-MB-468 = assay: Antiproliferative activity against human MDA-MB-468 cells expressing c-MET assessed as reduction in cell viability incubated for 72 hrs by MTT assay; type: functional, cell-based; details: MDA-MB-468, 72 h; outline: as §1
[3] = Cytotoxicity against human MCF-10A cells assessed as cell viability at 20 uM incubated for 72 hrs by MTT assay; type: cell-based; details: read-out: Activity
[4] = target: T1, Hepatocyte growth factor receptor (Homo sapiens, UniProt P08581); assay: Inhibition of recombinant human His-tagged c-MET expressed in baculovirus expression system assessed as reduction in c-MET phosphorylation at 5 uM using Tyr6 as substrate incubated for 1 hr by Z'-lyte assay relative to control
Outline: (§3)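 Cell-free Z′-LYTE Tyr6 assay with recombinant human wild-type or M1250T mutant c-Met kinase at 2500 ng/mL, plus 200 μM ATP, 4 μM Tyr6 peptide and inhibitor. Reaction ran 1 h at room temperature, followed by protease development for 1 h. Readout was the 445/520 nm emission ratio. IC50 from nonlinear regression of log concentration vs % phosphorylation; n=3/dose.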

[5] = target: T1, Hepatocyte growth factor receptor; assay: Inhibition of recombinant human His-tagged c-MET expressed in baculovirus expression system assessed as reduction in c-MET phosphorylation at 10 uM using Tyr6 as substrate incubated for 1 hr by Z'-lyte assay relative to control; outline: as §3
MDA-MB-231 [6] = assay: Antiinvasive activity against human MDA-MB-231 cells assessed as reduction in HGF-mediate cell invasion at 15 uM incubated for 24 hrs by fluorescence based assay relative to control; type: functional; design: scale not given: the % may be the effect or the level left
Outline: (§4)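 Cells starved 16 h in serum-free RPMI-1640, then 25,000 cells placed in rehydrated basement-membrane inserts. The bottom wells held 5% serum medium with test compound or DMSO vehicle, and invasion was induced with 40 ng/mL HGF. After 24 h at 37 °C, invaded cells were stained with calcein AM and read at ex 485/em 520 nm. Cell number came from a standard curve; triplicates.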

MDA-MB-231 [7] = assay: Antiinvasive activity against human MDA-MB-231 cells assessed as reduction in HGF-mediate cell invasion at 30 uM incubated for 24 hrs by fluorescence based assay relative to control; type: functional; design: scale not given: the % may be the effect or the level left; outline: as §4
A549 = assay: Cytotoxicity against human A549 cells assessed as reduction in cell viability incubated for 72 hrs by MTT assay; type: functional, cell-based; details: A549, 72 h
HL-60 = assay: Cytotoxicity against human HL-60 cells assessed as reduction in cell viability incubated for 72 hrs by MTT assay; type: functional, cell-based; details: HL-60, 72 h
T47D = assay: Antiproliferative activity against human T47D cells assessed as reduction in cell viability incubated for 72 hrs by MTT assay; type: functional, cell-based
Outline: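 Cells plated at 1×10⁴/well in RPMI-1640 with 10% FBS and left to adhere overnight. They were then fed serum-free RPMI-1640 containing 40 ng/mL HGF and at least four compound concentrations, 6 wells/group, for 72 h, with medium renewed every other day. MTT 1 mg/mL for 4 h, formazan dissolved in DMSO, A570. Cell number came from a standard curve; IC50 from nonlinear regression of log concentration vs % survival relative to DMSO.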

[8] = Cytotoxicity against human MCF-10A cells assessed as cell viability at 5 uM incubated for 72 hrs by MTT assay; type: cell-based; details: read-out: Activity
[9] = Cytotoxicity against human MCF-10A cells assessed as cell viability at 10 uM incubated for 72 hrs by MTT assay; type: cell-based; details: read-out: Activity
[10] = Cytotoxicity against human MCF-10A cells assessed as cell viability at 30 uM incubated for 72 hrs by MTT assay; type: cell-based; details: read-out: Activity
MDA-MB-231 [11] = assay: Cytotoxicity against human MDA-MB-231 cells assessed as reduction in cell viability at 25 uM incubated for 24 hrs by LDH assay relative to control; type: functional
Outline: (§5)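 MDA-MB-231 cells seeded at 3×10⁴/well and allowed to attach, then treated in triplicate in 5% serum medium for 24 h at 37 °C. Triton X-100 gave maximum release, and […]. Supernatant was reacted with NAD⁺, lactate, INT and diaphorase for 30 min at room temperature, then read at A490. % cytotoxicity was computed relative to spontaneous and maximum release.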

MDA-MB-231 [12] = assay: Cytotoxicity against human MDA-MB-231 cells assessed as reduction in cell viability at 50 uM incubated for 24 hrs by LDH assay relative to control; type: functional; outline: as §5
[13] = target: T1, Hepatocyte growth factor receptor; assay: Inhibition of recombinant human His-tagged c-MET expressed in baculovirus expression system assessed as reduction in c-MET phosphorylation using Tyr6 as substrate incubated for 1 hr by Z'-lyte assay; outline: as §3
[14] = target: Hepatocyte growth factor receptor (Homo sapiens, UniProt P08581, M1250T); assay: Inhibition of recombinant human His-tagged c-MET M1250T mutant expressed in baculovirus expression system assessed as reduction in c-MET phosphorylation using Tyr6 as substrate incubated for 1 hr by Z'-lyte assay
MDA-MB-231 [15] = assay: Antiinvasive activity against human MDA-MB-231 cells assessed as reduction in HGF-induced cell invasion incubated for 24 hrs by fluorescence based assay; type: functional; outline: as §4
MDA-MB-231 [16] = assay: Reduction of c-MET expression level in human MDA-MB-231 cells at 15 to 30 uM incubated for 48 hrs by Western blot analysis; type: functional, cell-based; details: dose 15-30 µM
Outline: (§6)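 MDA-MB-231 cells seeded at 1×10⁶ per 100 mm dish and left overnight. Cells were treated with compound or DMSO in serum-free medium containing HGF 50 ng/mL for 48 h. RIPA lysates (30 μg protein) were run on SDS-PAGE and transferred to PVDF. Membranes were blocked in 5% BSA/TBST and probed overnight at 4 °C with primary antibodies, then HRP secondary; chemiluminescent detection.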

[17] = target: T1, Hepatocyte growth factor receptor; assay: Inhibition of c-MET in human MDA-MB-231 cells assessed as reduction in c-MET phosphorylation level at 15 to 30 uM incubated for 48 hrs by Western blot analysis; type: cell-based; details: dose 15-30 µM; outline: as §6
MDA-MB-231 [18] = assay: Antitumor activity against GFP-tagged human MDA-MB-231 cells xenografted in athymic nude-Foxn1nu/Fox1+ mouse assessed as the reduction in tumor growth at 10 mg/kg, ip dosed 3 times per week for 3 weeks treatment started 14 days of post inoculation; type: functional; details: MDA-MB-231, ip, 504 h, read-out: TGI
Outline: (§7)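 Female athymic nude mice, 4–5 weeks old, received 1×10⁶ MDA-MB-231/GFP cells into the second mammary fat pad (orthotopic), n = 5/group. Dosing was 10 mg/kg i.p. 3×/week or DMSO/saline vehicle, starting on day 14 after inoculation. Tumor volume was taken as L/2 × W², with body weight and clinical signs monitored. Mice were killed on day 33 and tumors excised and weighed.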

[19] = Toxicity in athymic nude-Foxn1nu/Fox1+ mouse assessed as effect on body weight at 10 mg/kg, ip dosed 3 times per week for 3 weeks treatment started 14 days of post inoculation; type: organism-based; details: in vivo, 504 h; outline: as §7
MDA-MB-231 [20] = assay: Antiinvasive activity against human MDA-MB-231 cells assessed as reduction in HGF-mediate cell invasion at 4 uM incubated for 24 hrs by fluorescence based assay relative to control; type: functional; design: scale not given: the % may be the effect or the level left; outline: as §4
MDA-MB-231 [21] = assay: Antiinvasive activity against human MDA-MB-231 cells assessed as reduction in HGF-mediate cell invasion at 8 uM incubated for 24 hrs by fluorescence based assay relative to control; type: functional; design: scale not given: the % may be the effect or the level left; outline: as §4
MDA-MB-231 [22] = assay: cells; details: Homo sapiens, MDA-MB-231, 24 h
Bel-7402 = assay: Cytotoxicity against human Bel-7402 cells assessed as reduction in cell viability incubated for 72 hrs by MTT assay; type: functional, cell-based; details: Bel-7402, 72 h
MOLT-4 = assay: Cytotoxicity against human MOLT-4 cells assessed as reduction in cell viability incubated for 72 hrs by MTT assay; type: functional, cell-based; details: MOLT-4, 72 h

T1 sequence (P08581 whole entry): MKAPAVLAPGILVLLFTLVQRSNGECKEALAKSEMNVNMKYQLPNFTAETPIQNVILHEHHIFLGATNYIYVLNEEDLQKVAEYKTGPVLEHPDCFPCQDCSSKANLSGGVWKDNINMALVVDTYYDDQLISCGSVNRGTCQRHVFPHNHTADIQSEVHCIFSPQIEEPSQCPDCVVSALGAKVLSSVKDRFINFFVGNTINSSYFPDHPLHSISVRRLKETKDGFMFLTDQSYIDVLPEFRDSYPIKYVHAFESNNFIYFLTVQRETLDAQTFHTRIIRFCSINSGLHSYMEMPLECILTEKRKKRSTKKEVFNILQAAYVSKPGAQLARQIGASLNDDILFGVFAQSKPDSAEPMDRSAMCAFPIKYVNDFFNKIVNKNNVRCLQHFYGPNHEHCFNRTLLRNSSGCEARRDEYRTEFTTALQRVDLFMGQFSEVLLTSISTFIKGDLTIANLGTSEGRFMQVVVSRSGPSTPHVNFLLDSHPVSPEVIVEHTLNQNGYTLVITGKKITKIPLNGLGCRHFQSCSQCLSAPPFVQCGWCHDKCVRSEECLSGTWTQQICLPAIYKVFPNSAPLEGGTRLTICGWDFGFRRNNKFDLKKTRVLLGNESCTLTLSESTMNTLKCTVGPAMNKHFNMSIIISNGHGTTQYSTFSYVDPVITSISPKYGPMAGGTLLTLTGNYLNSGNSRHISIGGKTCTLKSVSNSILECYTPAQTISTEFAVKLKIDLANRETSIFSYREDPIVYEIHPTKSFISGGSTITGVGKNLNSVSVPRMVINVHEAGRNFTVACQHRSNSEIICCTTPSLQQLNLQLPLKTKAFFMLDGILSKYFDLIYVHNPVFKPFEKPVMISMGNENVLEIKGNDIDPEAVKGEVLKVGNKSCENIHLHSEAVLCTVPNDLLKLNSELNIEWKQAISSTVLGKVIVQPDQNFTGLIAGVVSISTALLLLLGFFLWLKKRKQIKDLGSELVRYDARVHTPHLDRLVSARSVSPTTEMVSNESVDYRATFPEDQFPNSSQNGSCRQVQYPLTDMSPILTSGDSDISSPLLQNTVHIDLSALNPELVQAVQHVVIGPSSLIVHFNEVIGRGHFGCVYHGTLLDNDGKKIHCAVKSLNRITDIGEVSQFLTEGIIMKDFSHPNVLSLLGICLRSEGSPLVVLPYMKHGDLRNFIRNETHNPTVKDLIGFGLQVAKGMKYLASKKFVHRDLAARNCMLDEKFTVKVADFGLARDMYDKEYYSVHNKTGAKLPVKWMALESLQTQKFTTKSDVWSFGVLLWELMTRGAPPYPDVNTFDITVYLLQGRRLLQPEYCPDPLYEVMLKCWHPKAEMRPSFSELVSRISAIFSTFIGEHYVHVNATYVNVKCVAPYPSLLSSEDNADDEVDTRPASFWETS
Hepatocyte growth factor receptor (Homo sapiens, UniProt P08581, M1250T), sequence (P08581 whole entry M1250T): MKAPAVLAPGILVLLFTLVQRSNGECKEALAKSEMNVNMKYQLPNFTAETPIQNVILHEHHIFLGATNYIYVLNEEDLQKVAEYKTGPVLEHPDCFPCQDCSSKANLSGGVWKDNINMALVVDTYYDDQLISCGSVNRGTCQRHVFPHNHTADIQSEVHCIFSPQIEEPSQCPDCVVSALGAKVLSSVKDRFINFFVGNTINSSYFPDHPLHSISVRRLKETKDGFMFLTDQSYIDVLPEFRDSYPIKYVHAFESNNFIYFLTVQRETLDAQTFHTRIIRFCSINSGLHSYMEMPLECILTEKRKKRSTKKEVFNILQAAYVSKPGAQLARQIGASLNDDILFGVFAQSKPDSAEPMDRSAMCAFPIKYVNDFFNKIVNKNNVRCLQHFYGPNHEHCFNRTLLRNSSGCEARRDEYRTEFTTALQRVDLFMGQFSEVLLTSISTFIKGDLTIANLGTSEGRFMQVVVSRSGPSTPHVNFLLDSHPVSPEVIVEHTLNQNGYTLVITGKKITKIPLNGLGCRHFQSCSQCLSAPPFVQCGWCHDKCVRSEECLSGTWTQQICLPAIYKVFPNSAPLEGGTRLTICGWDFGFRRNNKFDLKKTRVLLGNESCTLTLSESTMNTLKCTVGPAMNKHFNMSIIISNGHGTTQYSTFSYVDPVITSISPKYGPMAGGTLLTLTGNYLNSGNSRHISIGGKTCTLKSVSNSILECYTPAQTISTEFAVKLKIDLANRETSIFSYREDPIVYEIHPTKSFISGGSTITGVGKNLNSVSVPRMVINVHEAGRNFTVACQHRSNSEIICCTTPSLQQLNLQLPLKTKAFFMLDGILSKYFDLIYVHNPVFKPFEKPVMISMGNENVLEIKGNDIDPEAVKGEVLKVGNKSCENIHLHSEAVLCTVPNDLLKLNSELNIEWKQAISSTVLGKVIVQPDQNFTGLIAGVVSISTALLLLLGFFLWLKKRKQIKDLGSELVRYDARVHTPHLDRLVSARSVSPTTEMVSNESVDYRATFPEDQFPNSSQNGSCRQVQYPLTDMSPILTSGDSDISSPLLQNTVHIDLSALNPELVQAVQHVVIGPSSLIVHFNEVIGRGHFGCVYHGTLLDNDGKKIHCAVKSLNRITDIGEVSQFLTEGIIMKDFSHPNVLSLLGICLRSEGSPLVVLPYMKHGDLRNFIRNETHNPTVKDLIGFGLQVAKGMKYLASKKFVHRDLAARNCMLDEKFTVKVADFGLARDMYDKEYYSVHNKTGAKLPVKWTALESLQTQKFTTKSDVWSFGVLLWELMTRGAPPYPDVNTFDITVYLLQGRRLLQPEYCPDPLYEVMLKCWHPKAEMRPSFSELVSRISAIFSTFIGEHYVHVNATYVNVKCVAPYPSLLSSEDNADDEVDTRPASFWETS

## C=CC(C)(C)[C@@]12C[C@H]3C(=O)N/C(=C/c4c[nH]cn4)C(=O)N3[C@@H]1Nc1ccccc12 [ROQUEFORTINE C]
MCF7
  IC50: 21.7 µM
[1]
  IC50: 24.4 µM
BT-474
  IC50: 29.6 µM
SK-BR-3
  IC50: 23.4 µM
MDA-MB-231 [2]
  IC50: 23.5 µM
MDA-MB-468
  IC50: 28.6 µM
[3]
  viability at 72 h, 20 µM: 98.4%
[4]
  inhibition: 39.7%
[5]
  inhibition: 59.7%
MDA-MB-231 [6]
  Activity: 47.6%
MDA-MB-231 [7]
  Activity: 79.3%

## C=CC(C)(C)[C@@]12C=C(O)C(=O)N3/C(=C/c4cnc[nH]4)C(=O)N[C@]31N(OC)c1ccccc12
A549
  IC50: 19.9 µM
HL-60
  IC50: 7.4 µM
MCF7
  IC50: 1.9 µM
[1]
  IC50: 3.2 µM
BT-474
  IC50: 2.7 µM
SK-BR-3
  IC50: 2.8 µM
MDA-MB-231 [2]
  IC50: 6.8 µM
MDA-MB-468
  IC50: 8.9 µM
T47D
  IC50: > 40 µM
[8]
  viability at 72 h, 5 µM: 100%
[9]
  viability at 72 h, 10 µM: 98.8%
[3]
  viability at 72 h, 20 µM: 74.4%
[10]
  viability at 72 h, 30 µM: 48.9%
MDA-MB-231 [11]
  inhibition at 25 µM: 2.5%
MDA-MB-231 [12]
  inhibition at 50 µM: 9.4%
[4]
  inhibition: 56.3%
[5]
  inhibition: 88%
[13]
  IC50: 4.2 µM
  inhibition: Dose-dependent effect
[14]
  IC50: 2.1 µM
MDA-MB-231 [15]
  Activity: Dose-dependent effect
MDA-MB-231 [16]
  inhibition: inactive
[17]
  inhibition: Active
MDA-MB-231 [18]
  inhibition in vivo at 10 mg/kg: 65%
[19]
  Activity: Non-Toxic
MDA-MB-231 [20]
  Activity: 30.7%
MDA-MB-231 [21]
  Activity: 57.5%
MDA-MB-231 [22]
  IC50: 1.8 µM

## O=C1N[C@@H](Cc2c[nH]c3ccccc23)C(=O)N/C1=C/c1cnc[nH]1
MCF7
  IC50: 40 µM
[1]
  IC50: 23.8 µM
BT-474
  IC50: 40 µM
SK-BR-3
  IC50: 40 µM
MDA-MB-231 [2]
  IC50: 31.8 µM
MDA-MB-468
  IC50: 40 µM
[4]
  inhibition: 0%
[5]
  inhibition: 10.2%
MDA-MB-231 [6]
  Activity: 46.1%
MDA-MB-231 [7]
  Activity: 83%

## C=CC(C)(C)[C@@]12C=C(O)C(=O)N3/C(=C/c4cn([C@H]5C[C@@]6(O)O[C@@H]7C[C@@]6(C)[C@]6(C[C@]8(C)CCC(C)(C)[C@@H]8[C@@H]76)[C@@H]5C)cn4)C(=O)N[C@]31N(OC)c1ccccc12
A549
  IC50: 1.8 µM
HL-60
  IC50: 1.8 µM
Bel-7402
  IC50: 1.8 µM
MOLT-4
  IC50: 1.8 µM
